The text below walks through data of ChEMBL document CHEMBL1147433, “Design of small molecule ketoamide-based inhibitors of cathepsin K” (Bioorg Med Chem Lett, 2004).

Series [1] deals with T1, Cathepsin K (Homo sapiens, UniProt P43235).
T1 sequence (P43235 whole entry): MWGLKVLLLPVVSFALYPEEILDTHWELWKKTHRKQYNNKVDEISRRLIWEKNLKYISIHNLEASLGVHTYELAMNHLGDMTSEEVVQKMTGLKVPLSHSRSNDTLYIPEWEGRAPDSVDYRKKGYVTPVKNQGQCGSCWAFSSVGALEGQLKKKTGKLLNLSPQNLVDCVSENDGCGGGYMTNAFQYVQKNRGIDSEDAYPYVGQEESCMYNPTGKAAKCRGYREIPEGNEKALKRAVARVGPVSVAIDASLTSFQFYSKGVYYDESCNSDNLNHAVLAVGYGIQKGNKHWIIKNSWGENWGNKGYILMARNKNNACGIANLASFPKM
The series is described as follows: Inhibitory activity against human cathepsin K. An outline of the steps: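 Recombinant human cathepsin K activity was measured by fluorescence with Cbz-Phe-Arg-AMC as the substrate, in 100 mM NaOAc, 10 mM DTT and 120 mM NaCl at pH 5.5. IC50 values are the mean of two or three inhibition assays. Individual data points within each experiment fell within a 3-fold range of each other.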

A short description of series [2]: Clearance in rat. In kind it is ADME, organism-based. Conditions: in vivo, read-out: Clearance (C1).
Series [3] in a line: Vss in rat. The class given is ADME, organism-based. Conditions: in vivo, read-out: Vss.
Series [4] is described as follows: Oral bioavailability in rat. In kind it is ADME, organism-based. As to conditions: in vivo.
The nature of series [5]: Half-life in rat. In kind it is ADME, organism-based. Conditions: in vivo.
Series [6] in a line: PAPP (membrane permeability) in dog kidney cell monolayer assay. As to conditions: read-out: Activity. In kind it is ADME, Canis lupus familiaris.
The target in series [7] is T2, Cathepsin K (Rattus norvegicus, UniProt O35186).
T2 sequence (O35186 whole entry): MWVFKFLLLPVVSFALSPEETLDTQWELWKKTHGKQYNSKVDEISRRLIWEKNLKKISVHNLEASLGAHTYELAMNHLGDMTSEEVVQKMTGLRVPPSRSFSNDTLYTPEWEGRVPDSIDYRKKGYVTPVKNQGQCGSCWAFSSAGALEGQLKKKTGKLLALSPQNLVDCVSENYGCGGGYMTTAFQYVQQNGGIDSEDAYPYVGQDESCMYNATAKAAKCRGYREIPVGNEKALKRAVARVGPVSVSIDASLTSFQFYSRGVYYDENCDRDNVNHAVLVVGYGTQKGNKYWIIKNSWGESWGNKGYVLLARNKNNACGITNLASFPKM
The series is described as follows: Inhibitory activity against rat cathepsin K.

`CCCC[C@H](NC(=O)OC(C)(C)C)C(=O)C(=O)NCCc1ccccc1` showed an IC50 on Cathepsin K [1] of 5000 nM. This lies in the single-digit micromolar range.

`CCCC[C@H](NC(=O)OC(C(C)(C)C)C(C)(C)C)C(=O)C(=O)N[C@H](C)c1ccccc1`: the midpoint of inhibition against Cathepsin K [1], the IC50, lay at 0.71 nM. `CCCC[C@H](NC(=O)OC(C)(C)C)C(=O)C(=O)NC(C)C` had an IC50 against Cathepsin K [1] of 9100 nM. This IC50 lies about 13000-fold higher than the previous one. `CCCC[C@H](NC(=O)OC(C)(C)C)C(=O)C(=O)N(C)[C@H](C)c1ccccc1`: the IC50 on Cathepsin K [1] was > 100000 nM. Molecule `CCCC[C@H](NC(=O)O[C@H](CCc1ccccc1)C(C)(C)C)C(=O)C(=O)N[C@H](C)c1ccccc1` returned an IC50 at Cathepsin K [1] of 1.1 nM. This lies in the single-digit nanomolar range. Still for that read-out and setting: the result for `CCCC[C@H](NC(=O)OC(CCC)CCC)C(=O)C(=O)N[C@H](C)c1ccccc1` reads 32 nM; that for `CCCC[C@H](NC(=O)O[C@@H](CCCc1ccccc1)C(C)(C)C)C(=O)C(=O)N[C@H](C)c1ccccc1`, 1400 nM. Molecule `CCCC[C@H](NC(=O)OC(C1CCCC1)C1CCCC1)C(=O)C(=O)N[C@H](C)c1ccccc1` registered a concentration for half-maximal inhibition (IC50) against Cathepsin K [1] of 6.3 nM. Compared with the last molecule, the IC50 is about 220-fold lower. The molecule `CCCC[C@H](NC(=O)OC(CC(C)C)CC(C)C)C(=O)C(=O)N[C@H](C)c1ccccc1` had an IC50 against Cathepsin K [1] of 69 nM.

Turning to `CCCC[C@H](NC(=O)OC(C)C(C)(C)C)C(=O)C(=O)N[C@H](C)c1ccccc1` (some centres undefined), at Cathepsin K [1], 20 nM corresponded to half-maximal inhibition (IC50). On the same count and under the same terms, the result for `CCCC[C@H](NC(=O)OC(C)(C)C)C(=O)C(=O)NC(C)(C)C` reads > 100000 nM; that for `CCCC[C@H](NC(=O)OC(C)(C)C)C(=O)C(=O)N[C@H](C)c1ccccc1`, 1200 nM. Molecule `CCCC[C@H](NC(=O)OC(C)(C)C)C(=O)C(=O)NCc1cccs1` showed an IC50 against Cathepsin K [1] of 3400 nM. This IC50 is about 2.8-fold higher than that of the molecule before. On the same count and under the same terms, the result for `CCCC[C@H](NC(=O)OC(C)(C)C)C(=O)C(=O)Nc1ccccc1` reads 6300 nM; that for `CCCC[C@H](NC(=O)OC(C)(C)C)C(=O)C(=O)NCC`, 18000 nM. On to `CCCC[C@H](NC(=O)OC(C(C)C)C(C)C)C(=O)C(=O)N[C@H](C)c1ccccc1`, for which the clearance in series [2] came out at 8.7 mL/min/kg. The Vd in series [3] turned out to be 1.9 L/kg. In addition, the bioavailability in series [4] came to 3%. In series [5], this molecule yielded a half-life of 4.83 h. The Papp in series [6] was 5.7 ×10⁻⁶ cm/s. This molecule had an IC50 against Cathepsin K [7] of 20 nM.

The molecule `CCCC[C@H](NC(=O)OC(CC)CC)C(=O)C(=O)N[C@H](C)c1ccccc1` registered an IC50 against Cathepsin K [1] of 76 nM.

`CCCC[C@H](NC(=O)OC(C)(C)C)C(=O)C(=O)N[C@@H](C)c1ccccc1` had an IC50 against Cathepsin K [1] of 4200 nM. Still for that read-out and setting: the result for `CCCC[C@H](NC(=O)OCC(C)(C)C)C(=O)C(=O)N[C@H](C)c1ccccc1` reads 34 nM; that for `CCCC[C@H](NC(=O)OC(C)(C)C)C(=O)C(=O)NCc1ccccc1`, 2900 nM; that for `CCCC[C@H](NC(=O)OC(C)(C)C)C(=O)C(=O)NC`, 21000 nM. On the same count and under the same terms, for `CCCC[C@H](NC(=O)OC(C)(C)C)C(=O)C(N)=O` the value was 5900 nM; for `CCCC[C@H](NC(=O)O[C@@H](CCc1ccccc1)C(C)(C)C)C(=O)C(=O)N[C@H](C)c1ccccc1`, 912 nM; for `CCCC[C@H](NC(=O)O[C@H](CCCc1ccccc1)C(C)(C)C)C(=O)C(=O)N[C@H](C)c1ccccc1`, 0.79 nM.

Usually IC50 stands for the concentration that inhibits the measured activity by half. Usually clearance stands for the volume of plasma or blood freed of the substance per unit of time. The term bioavailability denotes the share of a dose that reaches the circulation, judged against a reference dose that is usually intravenous. A lower bioavailability goes with poor availability. As a reminder, the half-life is how long it takes for the measured level to halve. Low readings indicate fast loss, high ones slow loss.
